pIC50: −log10 of the molar value.

By pIC50 is commonly meant the IC50 on a negative log10 scale, so that one unit is a factor of ten.

Type in all cases: functional
For one test, the species on record is Oryctolagus cuniculus. Kind of test: Concentration required to inhibit PAF-induced maximum platelet aggregation in rabbit platelet-rich plasma. A digest of the protocol:
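PRP prepared by centrifugation at 250g, 10 min, 4 °C, and diluted with platelet-poor plasma (3000g, 10 min) to 3.5 × 10⁵ platelets/mm³. Aggregation triggered by C-18-PAF at 1.5 × 10^-8 M and read on a dual-channel aggregometer. IC50 from linear regression of at least four points, each the mean of one to three independent experiments.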

Test [1] relates to Mus musculus. Kind of test: Dosage required to inhibit PAF-induced mortality in mice by 50% through intravenous route. The conditions noted are these: read-out: ID50 (the source's name). The gist of the method:
(§1)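 Male Swiss mice, 22-26 g, groups of 10. Test article given iv (10 mL/kg, saline vehicle) 5 min before, or po (20 mL/kg, 1% Tween 80) 60 min before, tail-vein C-18-PAF 100 µg/kg plus propranolol 1 mg/kg. Mortality scored 2 h after PAF; % inhibition vs vehicle controls. ID50 by linear regression, ≥4 points.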

Test [2] concerns Mus musculus. Put plainly: Dosage required to inhibit PAF-induced mortality in mice by 50% through oral administration. The conditions noted are these: read-out: ID50 (the source's name). The gist of the method:
as §1

The test system of a further test is Rattus norvegicus. Kind of test: Dose required to reduce the lowering of the arterial blood pressure caused by PAF by 50% after intravenous administration in rats. The conditions noted are these: read-out: ID50 (the source's name). The gist of the method:
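Rats with both femoral veins catheterized, one for test compound and one for PAF (0.5 µg/kg). Compound given iv in saline (1 mL/kg) 3 min before PAF. Blood pressure monitored; % inhibition of hypotension calculated versus controls. ID50 from linear regression of at least four doses, each the mean of two or more independent experiments.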

`CCCC(CC(=O)N1CCC(Cn2c(C)nc3cnccc32)CC1)c1ccccc1` (configuration not stated) gave a pIC50 in the test listed under Oryctolagus cuniculus of 7.96. Moreover, the ED50 with Mus musculus [1] amounted to 0.01 mg/kg; in the test on Mus musculus [2], 1 mg/kg.
In the test listed under Oryctolagus cuniculus, `Cc1nc2cnccc2n1C1CCN(C(=O)CC(c2ccccc2)c2ccccc2)CC1` showed a pIC50 of 7.00. Further, the ED50 in the test on Rattus norvegicus is 0.41 mg/kg; in the test on Mus musculus [2], over 3 mg/kg.
As for `Cc1nc2cnccc2n1CC1CCN(C(=O)CNC(c2ccccc2)c2ccccc2)CC1`, the pIC50 in the test listed under Oryctolagus cuniculus was 7.89. Moreover, the ED50 with Rattus norvegicus is 0.067 mg/kg; in the test on Mus musculus [1], 0.0041 mg/kg; in the test with Mus musculus [2], 1 mg/kg.
For `Cc1nc2cnccc2n1CC1CCN(C(=O)C=C(c2ccccc2)c2ccccc2)CC1` the same measures were 6.62, 0.011 mg/kg, 0.0037 mg/kg and over 1 mg/kg.
For `Cc1nc2cnccc2n1CC1CCN(C(=O)CC(O)(c2ccccc2)c2ccccc2)CC1` the same measures were 6.19, 0.013 mg/kg, 0.03 mg/kg and 0.03 mg/kg.
In the same order, the values of `COC(=O)NC(CC(=O)N1CCN(C(C#N)c2cccnc2C)CC1)c1ccccc1` (configuration not stated) are 7.39, 0.015 mg/kg, 0.0055 mg/kg and 0.044 mg/kg.
For `Cc1nc2cnccc2n1CC1CCN(C(=O)CC(C)c2ccccc2)CC1` (configuration not stated), in the test listed under Oryctolagus cuniculus, the pIC50 is 7.92. Further, the ED50 in the test on Mus musculus [1] turned out to be 0.003 mg/kg; with Mus musculus [2], 1 mg/kg.
In the test filed under Oryctolagus cuniculus, `N#CC(c1cccnc1)C1CCN(C(=O)CNC(c2ccccc2)c2ccccc2)CC1` (configuration not stated) showed a pIC50 of 7.62. Moreover, the results for the ED50 with Rattus norvegicus and in the test on Mus musculus [2] were 0.03 mg/kg and 2.6 mg/kg, respectively.
For `Cc1nc2cnccc2n1CC1CCN(C(=O)OCC2(c3ccccc3)CC2)CC1`, in the test listed under Oryctolagus cuniculus, the pIC50 was 7.46. In addition, the ED50 in the test on Mus musculus [1] was 0.012 mg/kg; with Mus musculus [2] it was over 1 mg/kg.
In turn, `CCOC(=O)[C@H](NC(=O)N1CCC(Cn2c(C)nc3cnccc32)CC1)c1ccccc1` gave a pIC50 in the test listed under Oryctolagus cuniculus of 6.82. The ED50 was 0.069 mg/kg with Rattus norvegicus, 0.02 mg/kg with Mus musculus [1] and over 1 mg/kg with Mus musculus [2].
`Cc1nc2cnccc2n1CC1CCN(C(=O)NC(c2ccccc2)c2ccccc2)CC1` showed a negative-log IC50 (pIC50) in the test listed under Oryctolagus cuniculus of 8.09. The ED50 is 0.14 mg/kg with Rattus norvegicus, over 0.03 mg/kg with Mus musculus [1] and over 1 mg/kg in the test on Mus musculus [2].
The molecule `Cc1nc2cnccc2n1CC1CCN(C(=O)NC2(c3ccccc3)CC2)CC1` showed a pIC50 in the test listed under Oryctolagus cuniculus of 7.77. Besides, the ED50 in the test with Mus musculus [1] worked out at 0.002 mg/kg; with Mus musculus [2], 0.3 mg/kg.
Turning to `COc1ccccc1CCC(=O)N1CCC(Cn2c(C)nc3cnccc32)CC1`, the pIC50 in the test filed under Oryctolagus cuniculus was 7.82. In addition, the ED50 in the test with Rattus norvegicus is 0.045 mg/kg; in the test with Mus musculus [1] it was 0.0033 mg/kg; with Mus musculus [2], over 1 mg/kg.
For the molecule `COC(=O)NC(CC(=O)N1CCC(n2c(C)nc3cnccc32)CC1)c1ccccc1` (configuration not stated), in the test filed under Oryctolagus cuniculus, the pIC50 is 5.89. The ED50 in the test with Rattus norvegicus stood at 0.56 mg/kg.
In the test filed under Oryctolagus cuniculus, `COC(=O)NC(CC(=O)N1CCC(Cn2c(C)nc3cnccc32)CC1)c1ccccc1` (configuration not stated) gave a pIC50 of 7.92. Further, the ED50 in the test with Rattus norvegicus amounted to 0.035 mg/kg; in the test with Mus musculus [1] it was 0.0027 mg/kg; in the test on Mus musculus [2] it was 0.1 mg/kg.
In the same order, the values of `CCOC(=O)[C@H](CC(C)C)NC(=O)N1CCC(Cn2c(C)nc3cnccc32)CC1` are 7.92, 0.03 mg/kg, 0.0027 mg/kg and over 1 mg/kg.
In the same order, the values of `Cc1nc2cnccc2n1CC1CCN(C(=O)CN(C)c2ccccc2)CC1` are 7.64, 0.31 mg/kg, over 0.03 mg/kg and over 1 mg/kg.
Consider `Cc1nc2cnccc2n1CC1CCN(C(=O)CCc2ccccc2)CC1`, for which the pIC50 in the test listed under Oryctolagus cuniculus was 7.22. Further, the ED50 in the test with Rattus norvegicus is over 5 mg/kg; in the test with Mus musculus [1] it was 0.013 mg/kg; with Mus musculus [2] it was over 1 mg/kg.
In turn, `CCOC[C@@H](NC(=O)N1CCC(Cn2c(C)nc3cnccc32)CC1)c1ccccc1` showed a pIC50 in the test filed under Oryctolagus cuniculus of 7.77. The ED50 with Mus musculus [1] was 0.01 mg/kg; in the test with Mus musculus [2], 1 mg/kg.
